pIC50: −log10 of the molar value.
Key:
[1] = Cytotoxicity against AGT-positive human SF763 cells assessed as reduction in cell viability measured after 24 hrs by CCK8 assay; assay type: functional, cell-based; conditions: SF763, 24 h
[2] = Potency index, ratio of ACNU IC50 to test compound IC50 for AGT-positive human SF763 cells; assay type: functional
Procedure, shortened: (§1)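 Cell survival curves were run in human glioma cells, with SF763 high in AGT and SF126 lacking AGT. IC50 values came from the curves. The index is the IC50 of ACNU or BCNU alone divided by the test compound's IC50.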

[3] = Potency index, ratio of ACNU IC50 in combination with O6-BG to test compound IC50 for AGT-positive human SF763 cells; assay type: functional
Procedure, shortened: (§2)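 Survival curves were run in AGT-high human glioma SF763 cells. […] The index is the IC50 of the combination divided by the test compound's IC50.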

[4] = Potency index, ratio of BCNU IC50 to test compound IC50 for AGT-positive human SF763 cells; assay type: functional; procedure, shortened: as §1
[5] = Potency index, ratio of BCNU IC50 in combination with O6-BG to test compound IC50 for AGT-positive human SF763 cells; assay type: functional; procedure, shortened: as §2
[6] = Cytotoxicity against AGT-positive human SF767 cells assessed as reduction in cell viability measured after 24 hrs by CCK8 assay; assay type: functional, cell-based; conditions: SF767, 24 h
[7] = Cytotoxicity against AGT-deficient human SF126 cells assessed as reduction in cell viability measured after 24 hrs by CCK8 assay; assay type: functional, cell-based; conditions: SF-126, 24 h
[8] = system: SF-126; assay: Potency index, ratio of ACNU IC50 to test compound IC50 for AGT-deficient human SF126 cells; assay type: functional; procedure, shortened: as §1
[9] = target: T1, Methylated-DNA--protein-cysteine methyltransferase (Homo sapiens) (UniProt P16455); assay: Inhibition of AGT in human SF763 cells assessed as increase in dG-dC crosslinking incubated for 12 hrs by HPLC-ESI-MS/MS analysis; assay type: cell-based
T1 sequence (whole entry): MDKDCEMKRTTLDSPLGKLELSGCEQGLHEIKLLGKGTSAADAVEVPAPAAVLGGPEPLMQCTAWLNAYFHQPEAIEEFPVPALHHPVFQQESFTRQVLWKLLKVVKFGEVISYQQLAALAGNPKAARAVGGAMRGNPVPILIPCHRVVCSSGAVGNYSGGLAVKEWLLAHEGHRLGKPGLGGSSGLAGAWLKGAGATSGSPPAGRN
Procedure, shortened: (§3)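 Glioma cells exposed to drug at 0.1, 0.2, 0.4 and 0.6 mM. Genomic DNA then extracted and dG-dC interstrand cross-link levels quantified by HPLC-ESI-MS/MS. Triplicate determinations (n=3) per concentration.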

[10] = target: T1, Methylated-DNA--protein-cysteine methyltransferase (Homo sapiens); assay: Inhibition of AGT in human SF767 cells assessed as increase in dG-dC crosslinking incubated for 12 hrs by HPLC-ESI-MS/MS analysis; assay type: cell-based; procedure, shortened: as §3
[11] = system: SF-126; assay: Binding affinity to DNA in AGT-deficient human SF126 cells assessed as increase in dG-dC crosslinking incubated for 12 hrs by HPLC-ESI-MS/MS analysis; assay type: cell-based; procedure, shortened: as §3
[12] = species on record: Bos taurus; assay: Binding affinity to calf thymus DNA assessed as increase in dG-dC crosslinking incubated for 12 hrs under dark condition by HPLC-ESI-MS/MS analysis
Procedure, shortened: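 Calf thymus DNA treated directly with drug at 0.1, 0.2, 0.4 and 0.6 mM. dG-dC cross-link levels measured by HPLC-ESI-MS/MS.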

[13] = n-Octanol/water partition coefficient, log P of the compound at 2 mM by HPLC analysis; assay type: physicochemical
[14] = Cytotoxicity against AGT-positive human SF767 cells assessed as reduction in cell viability pretreated with O6-BG for 2 hrs followed by addition of compound measured after 24 hrs by CCK8 assay; assay type: functional, cell-based
Procedure, shortened: (§4)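 Nitrosourea combined with 20 µM O6-BG. Survival curves were generated for the glioma cells across a range of drug concentrations, and IC50 was read from those curves.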

[15] = Cytotoxicity against AGT-deficient human SF126 cells assessed as reduction in cell viability pretreated with O6-BG for 2 hrs followed by addition of compound measured after 24 hrs by CCK8 assay; assay type: functional, cell-based; conditions: SF-126; procedure, shortened: as §4
[16] = Cytotoxicity against AGT-positive human SF763 cells assessed as reduction in cell viability pretreated with O6-BG for 2 hrs followed by addition of compound measured after 24 hrs by CCK8 assay; assay type: functional, cell-based; procedure, shortened: as §4

Row | SMILES | pIC50 [1] | Ratio IC50 [2] | Ratio IC50 [3] | Ratio IC50 [4] | Ratio IC50 [5] | pIC50 [6] | pIC50 [7] | Ratio IC50 [8] | inhibition [9] | inhibition [10] | Activity [11] | Activity [12] | logP at 2000 µM [13] | pIC50 [14] | pIC50 [15] | pIC50 [16]
1 | Nc1nc(OCc2ccccc2)c2ncn(CCNC(=O)N(CCCl)N=O)c2n1 | 4.22 | 27 | 17 | 5.8 | 3.3 | 4.24 | 4.28 | 7 - 9 | Dose-dependent effect | Dose-dependent effect | Dose-dependent effect | Dose-dependent effect | 1.81 | – | – | –
2 | Cc1ncc(CNC(=O)N(CCCl)N=O)c(N)n1 [NIMUSTINE] | 2.80 | – | – | – | – | 3.24 | 3.35 | – | Dose-dependent effect | Dose-dependent effect | Dose-dependent effect | Dose-dependent effect | – | 3.40 | 3.44 | –
3 | O=NN(CCCl)C(=O)NCCCl [CARMUSTINE] | 3.46 | – | – | – | – | 3.89 | 4.07 | – | Dose-dependent effect | Dose-dependent effect | Dose-dependent effect | Dose-dependent effect | – | 3.92 | 4.26 | 3.70

Source: ChEMBL document CHEMBL3877330, “Synthesis and Antitumor Activity Evaluation of a Novel Combi-nitrosourea Prodrug: BGCNU” (ACS Med Chem Lett, 2017)
